Data: ChEMBL document CHEMBL1155599, “Ancistrolikokines A-C: new 5,8'-coupled naphthylisoquinoline alkaloids from Ancistrocladus likoko” (J Nat Prod, 2000)
In brackets after ≈: the same amount, converted by molar mass.

What was measured:
[1] = Cytotoxicity against rat L6 cells after 72 hrs; format: cell-based; conditions: read-out: MIC
Plasmodium falciparum [2] = test: Antimalarial activity after 48 hrs against Plasmodium falciparum K1 infected human erythrocytes by [3H]hypoxanthine uptake; format: functional, organism-based
Method in brief: (§1)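 Modified [3H]hypoxanthine incorporation assay; infected human red blood cells exposed to serial drug dilutions for 48 h at 37 °C under reduced O2/elevated CO2, then [3H]hypoxanthine added and incubated a further 24 h; harvested on glass fiber filters, scintillation counted. IC50 from sigmoidal inhibition curve; duplicates, repeated at least once. NF54 is drug-sensitive, K1 is chloroquine/pyrimethamine-resistant.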

Plasmodium falciparum [3] = test: Antimalarial activity after 48 hrs against Plasmodium falciparum NF54 infected human erythrocytes by [3H]hypoxanthine uptake; format: functional, organism-based; method in brief: as §1

| IC50 (Plasmodium falciparum [2]) [µg/mL] | IC50 (Plasmodium falciparum [3]) [µg/mL] | Compound | MCC at 72 h [1] [µg/mL] |
| --- | --- | --- | --- |
| 0.14 (≈ 0.344 µM) | 0.191 (≈ 0.469 µM) | COc1cc(O)c2c(c1-c1ccc(O)c3c(OC)cc(C)cc13)C[C@@H](C)N(C)[C@@H]2C [ANCISTROLIKOKINE A] | 90 |
| 0.208 (≈ 0.529 µM) | 0.538 (≈ 1.37 µM) | COc1cc(O)c(-c2ccc(OC)c3c(O)cc(C)cc23)c2c1[C@H](C)N[C@H](C)C2 [ANCISTROLIKOKINE B] | 30 |
| 0.072 (≈ 0.19 µM) | 0.024 (≈ 0.0632 µM) | COc1cc(C)cc2c(-c3c(O)cc(O)c4c3C[C@@H](C)N[C@@H]4C)ccc(O)c12 [KORUPENSAMINE A] | 100 |
| 0.924 (≈ 2.27 µM) | 6.23 (≈ 15.3 µM) | COc1cc(O)c(-c2ccc(OC)c3c(O)cc(C)cc23)c2c1[C@@H](C)N(C)[C@H](C)C2 [ANCISTROLIKOKINE C] | – |
